These results are taken from ChEMBL document CHEMBL4118021, “Studies of TAK1-centered polypharmacology with novel covalent TAK1 inhibitors” (Bioorg Med Chem, 2017).

The term inhibition denotes the relative decrease from the control value, in per cent.

Calls of active or inactive are those of the source. The rule behind the calls is not given here.

For test [1], the target named is Mitogen-activated protein kinase kinase kinase 11 (Homo sapiens) (UniProt Q16584). Nature of the test: Inhibition of MLK3 in human SKCO1 cells at 1 uM after 4 hrs using biotin labeled DLKSNNILLLQPIESDDMEHK probe by mass-spectrometric analysis relative to control. The format is cell-based.
Test [2] has as its target T1, Dual specificity mitogen-activated protein kinase kinase 5 (Homo sapiens) (UniProt Q13163).
T1 sequence (whole entry): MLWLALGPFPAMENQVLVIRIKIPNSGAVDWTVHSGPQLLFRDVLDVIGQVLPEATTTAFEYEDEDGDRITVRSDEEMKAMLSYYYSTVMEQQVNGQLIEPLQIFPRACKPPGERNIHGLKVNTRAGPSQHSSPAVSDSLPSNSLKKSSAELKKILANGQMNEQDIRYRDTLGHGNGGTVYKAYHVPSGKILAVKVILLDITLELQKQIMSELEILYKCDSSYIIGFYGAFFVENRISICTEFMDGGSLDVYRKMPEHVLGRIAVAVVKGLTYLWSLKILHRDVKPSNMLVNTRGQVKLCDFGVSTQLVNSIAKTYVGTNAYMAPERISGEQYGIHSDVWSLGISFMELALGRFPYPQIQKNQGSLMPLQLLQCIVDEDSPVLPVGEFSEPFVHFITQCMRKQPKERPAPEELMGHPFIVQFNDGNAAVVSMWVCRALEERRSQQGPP
Kind of test: Inhibition of human MEK5 (98 to 448 residues) expressed in mammalian expression system assessed as enzyme activity at 10 uM by KINOMEScan assay relative to control. Also on record: scale not given: the % may be the effect or the level left. In short, it runs like this: (§1)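 In vitro ATP-site competition binding assay across a panel of 456 kinases, with compound tested at 1 and 10 μM.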

Test [3] addresses T2, Dual specificity mitogen-activated protein kinase kinase 4 (Homo sapiens) (UniProt P45985).
T2 sequence (whole entry): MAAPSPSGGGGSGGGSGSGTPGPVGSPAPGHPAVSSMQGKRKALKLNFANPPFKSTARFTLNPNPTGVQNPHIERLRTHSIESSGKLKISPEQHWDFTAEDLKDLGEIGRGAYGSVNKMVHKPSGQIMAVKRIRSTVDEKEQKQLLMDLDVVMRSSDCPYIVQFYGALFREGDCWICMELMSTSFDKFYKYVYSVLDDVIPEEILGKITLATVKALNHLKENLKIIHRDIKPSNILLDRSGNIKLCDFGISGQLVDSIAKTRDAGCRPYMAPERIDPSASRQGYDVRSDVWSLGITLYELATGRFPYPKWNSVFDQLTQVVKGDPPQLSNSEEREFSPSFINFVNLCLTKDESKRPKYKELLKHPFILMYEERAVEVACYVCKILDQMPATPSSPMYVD
Kind of test: Inhibition of human MEK4 (84 to 399 residues) expressed in mammalian expression system assessed as enzyme activity at 10 uM by KINOMEScan assay relative to control. Also on record: scale not given: the % may be the effect or the level left. In short, it runs like this: as §1

For test [4], the target named is Y-box-binding protein 3 (Homo sapiens) (UniProt P16989). Nature of the test: Binding affinity to YBX3 in human NCI-H23 cells at 1 uM by mass spectrometry based pull down assay. The class given is cell-based.
The target of test [5] is Phosphoribosylformylglycinamidine synthase (Homo sapiens) (UniProt O15067). Kind of test: Binding affinity to PFAS in human NCI-H23 cells at 1 uM by mass spectrometry based pull down assay. The format is cell-based.
In test [6] the target is Casein kinase II subunit beta (Homo sapiens) (UniProt P67870). Kind of test: Binding affinity to CSNK2B in human NCI-H23 cells at 1 uM by mass spectrometry based pull down assay. The class given is cell-based.
Test [7] concerns the target Tyrosine-protein phosphatase non-receptor type 1 (Homo sapiens) (UniProt P18031). Kind of test: Binding affinity to PTPN1 in human NCI-H23 cells at 1 uM by mass spectrometry based pull down assay. The format is cell-based.
The target in test [8] is Thymidylate synthase (Homo sapiens) (UniProt P04818). Kind of test: Binding affinity to TYMS in human NCI-H23 cells at 1 uM by mass spectrometry based pull down assay. The class given is cell-based.
In test [9] the target is ATP-dependent 6-phosphofructokinase, muscle type (Homo sapiens) (UniProt P08237). Kind of test: Binding affinity to PFKM in human NCI-H23 cells at 1 uM by mass spectrometry based pull down assay. The class given is cell-based.
Test [10] has as its target T3, Dual specificity mitogen-activated protein kinase kinase 3 (Homo sapiens) (UniProt P46734).
T3 sequence (whole entry): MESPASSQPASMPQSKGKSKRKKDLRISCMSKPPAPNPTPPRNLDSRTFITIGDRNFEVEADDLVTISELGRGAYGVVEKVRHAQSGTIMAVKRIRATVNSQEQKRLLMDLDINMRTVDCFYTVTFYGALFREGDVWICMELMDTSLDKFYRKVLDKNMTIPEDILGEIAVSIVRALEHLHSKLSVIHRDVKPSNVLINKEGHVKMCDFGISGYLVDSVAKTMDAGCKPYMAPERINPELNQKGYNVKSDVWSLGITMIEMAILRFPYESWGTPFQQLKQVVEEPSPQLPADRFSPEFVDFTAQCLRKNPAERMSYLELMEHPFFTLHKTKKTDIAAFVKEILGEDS
Kind of test: Binding affinity to MAP2K3 in human NCI-H23 cells at 1 uM by mass spectrometry based pull down assay. The format is cell-based.

For test [11], the target named is Dual specificity mitogen-activated protein kinase kinase 1 (Homo sapiens) (UniProt Q02750). Nature of the test: Binding affinity to MAP2K1 in human NCI-H23 cells at 1 uM by mass spectrometry based pull down assay. The class given is cell-based.
The target of test [12] is Tropomyosin alpha-3 chain (Homo sapiens) (UniProt P06753). Nature of the test: Binding affinity to TPM3 in human NCI-H358 cells at 1 uM by mass spectrometry based pull down assay. The format is cell-based.
Test [13] concerns the target Small ribosomal subunit protein uS7m (Homo sapiens) (UniProt Q9Y2R9). Kind of test: Binding affinity to MRPS7 in human NCI-H358 cells at 1 uM by mass spectrometry based pull down assay. The class given is cell-based.
For test [14], the target named is RuvB-like 2 (Homo sapiens) (UniProt Q9Y230). Nature of the test: Binding affinity to RUVBL2 in human NCI-H358 cells at 1 uM by mass spectrometry based pull down assay. The class given is cell-based.
For test [15], the target named is Calponin-2 (Homo sapiens) (UniProt Q99439). Kind of test: Binding affinity to CNN2 in human NCI-H358 cells at 1 uM by mass spectrometry based pull down assay. The class given is cell-based.
Test [16] addresses Serine hydroxymethyltransferase, mitochondrial (Homo sapiens) (UniProt P34897). Kind of test: Binding affinity to SHMT2 in human NCI-H358 cells at 1 uM by mass spectrometry based pull down assay. The format is cell-based.
Test [17] deals with MAP kinase-interacting serine/threonine-protein kinase 2 (Homo sapiens) (UniProt Q9HBH9). Nature of the test: Binding affinity to MKNK2 in human NCI-H358 cells at 1 uM by mass spectrometry based pull down assay. The class given is cell-based.
For test [18], the target named is 5'-AMP-activated protein kinase subunit gamma-1 (Homo sapiens) (UniProt P54619). Nature of the test: Binding affinity to PRKAG1 in human NCI-H358 cells at 1 uM by mass spectrometry based pull down assay. The format is cell-based.
Test [19] addresses Polymeric immunoglobulin receptor (Homo sapiens) (UniProt P01833). Nature of the test: Binding affinity to PIGR in human NCI-H358 cells at 1 uM by mass spectrometry based pull down assay. The class given is cell-based.

Tropomyosin alpha-3 chain (Homo sapiens), sequence (P06753 whole entry): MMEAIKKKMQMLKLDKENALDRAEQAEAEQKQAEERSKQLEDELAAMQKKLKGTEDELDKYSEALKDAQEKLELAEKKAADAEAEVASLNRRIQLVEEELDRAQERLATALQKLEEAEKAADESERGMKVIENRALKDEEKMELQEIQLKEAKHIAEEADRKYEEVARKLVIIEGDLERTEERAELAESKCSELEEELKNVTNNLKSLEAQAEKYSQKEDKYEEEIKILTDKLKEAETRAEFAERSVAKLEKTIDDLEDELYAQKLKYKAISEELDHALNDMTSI
RuvB-like 2 (Homo sapiens), sequence (Q9Y230 whole entry): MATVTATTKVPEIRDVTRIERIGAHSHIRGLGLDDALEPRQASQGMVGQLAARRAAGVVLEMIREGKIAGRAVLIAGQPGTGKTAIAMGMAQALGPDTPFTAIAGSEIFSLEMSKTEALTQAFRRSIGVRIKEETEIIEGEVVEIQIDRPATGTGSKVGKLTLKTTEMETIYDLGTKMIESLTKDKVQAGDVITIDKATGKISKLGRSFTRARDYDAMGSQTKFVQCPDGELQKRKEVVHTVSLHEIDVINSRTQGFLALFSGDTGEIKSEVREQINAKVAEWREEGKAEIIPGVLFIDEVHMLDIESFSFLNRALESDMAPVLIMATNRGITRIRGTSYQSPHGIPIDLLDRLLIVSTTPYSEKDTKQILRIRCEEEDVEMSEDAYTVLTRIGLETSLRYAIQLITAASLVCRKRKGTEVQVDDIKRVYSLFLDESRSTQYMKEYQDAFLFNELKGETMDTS
Polymeric immunoglobulin receptor (Homo sapiens), sequence (P01833 whole entry): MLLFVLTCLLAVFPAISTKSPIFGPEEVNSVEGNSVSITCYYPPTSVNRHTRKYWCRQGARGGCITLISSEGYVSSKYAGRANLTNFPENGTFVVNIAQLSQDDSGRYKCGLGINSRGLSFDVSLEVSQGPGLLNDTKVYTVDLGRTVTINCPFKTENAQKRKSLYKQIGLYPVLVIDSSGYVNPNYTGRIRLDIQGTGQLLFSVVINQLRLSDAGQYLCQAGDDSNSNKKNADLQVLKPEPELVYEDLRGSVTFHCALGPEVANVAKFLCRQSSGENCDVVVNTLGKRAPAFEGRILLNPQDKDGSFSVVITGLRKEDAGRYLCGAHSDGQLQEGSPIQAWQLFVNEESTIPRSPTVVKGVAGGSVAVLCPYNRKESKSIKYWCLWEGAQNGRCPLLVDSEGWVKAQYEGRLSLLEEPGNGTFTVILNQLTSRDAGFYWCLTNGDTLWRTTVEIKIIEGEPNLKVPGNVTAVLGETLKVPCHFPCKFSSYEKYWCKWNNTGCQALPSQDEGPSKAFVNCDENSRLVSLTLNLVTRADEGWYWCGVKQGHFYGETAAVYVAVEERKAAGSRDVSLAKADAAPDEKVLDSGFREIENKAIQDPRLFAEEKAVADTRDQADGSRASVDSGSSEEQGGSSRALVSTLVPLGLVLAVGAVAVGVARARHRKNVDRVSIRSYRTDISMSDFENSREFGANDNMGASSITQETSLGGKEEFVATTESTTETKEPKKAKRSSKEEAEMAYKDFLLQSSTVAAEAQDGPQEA
Dual specificity mitogen-activated protein kinase kinase 1 (Homo sapiens), sequence (Q02750 whole entry): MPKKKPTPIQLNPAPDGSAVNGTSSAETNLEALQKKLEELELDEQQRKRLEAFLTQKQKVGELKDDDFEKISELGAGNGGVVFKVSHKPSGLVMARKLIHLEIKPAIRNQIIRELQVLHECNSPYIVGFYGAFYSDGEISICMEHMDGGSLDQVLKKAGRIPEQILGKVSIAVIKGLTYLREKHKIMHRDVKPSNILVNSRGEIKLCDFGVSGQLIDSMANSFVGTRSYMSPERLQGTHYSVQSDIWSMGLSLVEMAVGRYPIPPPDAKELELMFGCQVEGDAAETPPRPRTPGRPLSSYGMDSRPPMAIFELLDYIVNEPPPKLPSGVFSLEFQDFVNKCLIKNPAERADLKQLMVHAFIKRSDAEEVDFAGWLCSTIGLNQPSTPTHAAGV
Mitogen-activated protein kinase kinase kinase 11 (Homo sapiens), sequence (Q16584 whole entry, looked up): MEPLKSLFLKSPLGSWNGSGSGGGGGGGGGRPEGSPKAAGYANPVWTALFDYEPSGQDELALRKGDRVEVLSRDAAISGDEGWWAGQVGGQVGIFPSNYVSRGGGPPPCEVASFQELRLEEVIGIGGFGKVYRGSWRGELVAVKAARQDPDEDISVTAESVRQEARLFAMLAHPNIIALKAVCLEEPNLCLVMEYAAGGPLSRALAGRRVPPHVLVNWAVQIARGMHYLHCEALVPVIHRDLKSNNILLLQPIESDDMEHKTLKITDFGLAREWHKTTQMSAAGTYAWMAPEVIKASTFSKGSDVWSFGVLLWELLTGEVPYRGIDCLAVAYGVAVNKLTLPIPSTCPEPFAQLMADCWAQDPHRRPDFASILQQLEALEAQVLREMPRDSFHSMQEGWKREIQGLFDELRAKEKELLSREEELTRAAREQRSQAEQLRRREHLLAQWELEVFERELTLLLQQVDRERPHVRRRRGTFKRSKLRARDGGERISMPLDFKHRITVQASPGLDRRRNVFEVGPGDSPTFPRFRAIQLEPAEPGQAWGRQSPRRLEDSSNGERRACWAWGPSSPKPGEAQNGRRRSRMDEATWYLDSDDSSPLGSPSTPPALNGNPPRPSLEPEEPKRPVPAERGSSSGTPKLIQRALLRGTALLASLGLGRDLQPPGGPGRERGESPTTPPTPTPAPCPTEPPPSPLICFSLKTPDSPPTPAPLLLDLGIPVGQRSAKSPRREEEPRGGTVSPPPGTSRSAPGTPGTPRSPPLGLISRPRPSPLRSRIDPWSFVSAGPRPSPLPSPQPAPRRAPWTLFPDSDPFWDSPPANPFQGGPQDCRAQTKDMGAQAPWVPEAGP
5'-AMP-activated protein kinase subunit gamma-1 (Homo sapiens), sequence (P54619 whole entry): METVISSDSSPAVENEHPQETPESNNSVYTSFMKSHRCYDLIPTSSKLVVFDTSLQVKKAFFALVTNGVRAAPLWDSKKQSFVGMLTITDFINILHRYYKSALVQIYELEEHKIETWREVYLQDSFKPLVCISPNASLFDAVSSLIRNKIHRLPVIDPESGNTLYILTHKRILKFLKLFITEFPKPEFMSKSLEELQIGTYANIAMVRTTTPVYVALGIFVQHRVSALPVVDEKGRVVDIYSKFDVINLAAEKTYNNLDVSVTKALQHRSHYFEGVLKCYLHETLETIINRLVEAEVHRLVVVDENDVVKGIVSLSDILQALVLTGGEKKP
ATP-dependent 6-phosphofructokinase, muscle type (Homo sapiens), sequence (P08237 whole entry): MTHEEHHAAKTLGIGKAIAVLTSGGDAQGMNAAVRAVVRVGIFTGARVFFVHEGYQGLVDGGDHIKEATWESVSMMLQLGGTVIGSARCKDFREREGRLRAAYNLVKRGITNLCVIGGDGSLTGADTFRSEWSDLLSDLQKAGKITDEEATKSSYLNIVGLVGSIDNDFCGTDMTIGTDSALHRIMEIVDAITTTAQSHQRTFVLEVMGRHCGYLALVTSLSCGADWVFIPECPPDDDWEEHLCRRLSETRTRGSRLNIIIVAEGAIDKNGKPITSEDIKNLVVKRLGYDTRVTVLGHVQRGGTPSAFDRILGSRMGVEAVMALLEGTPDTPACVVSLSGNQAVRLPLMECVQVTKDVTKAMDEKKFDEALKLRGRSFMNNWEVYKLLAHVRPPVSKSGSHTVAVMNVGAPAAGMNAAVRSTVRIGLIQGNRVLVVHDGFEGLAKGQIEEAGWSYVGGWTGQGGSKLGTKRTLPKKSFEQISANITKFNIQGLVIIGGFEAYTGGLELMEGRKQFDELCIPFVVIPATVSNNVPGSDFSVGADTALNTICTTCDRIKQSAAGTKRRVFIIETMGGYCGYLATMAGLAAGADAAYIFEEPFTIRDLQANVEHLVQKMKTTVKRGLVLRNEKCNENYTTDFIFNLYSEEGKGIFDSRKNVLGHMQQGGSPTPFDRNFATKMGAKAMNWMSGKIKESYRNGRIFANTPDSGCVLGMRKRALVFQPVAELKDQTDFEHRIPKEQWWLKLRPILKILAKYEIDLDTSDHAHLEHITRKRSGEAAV
Tyrosine-protein phosphatase non-receptor type 1 (Homo sapiens), sequence (P18031 whole entry): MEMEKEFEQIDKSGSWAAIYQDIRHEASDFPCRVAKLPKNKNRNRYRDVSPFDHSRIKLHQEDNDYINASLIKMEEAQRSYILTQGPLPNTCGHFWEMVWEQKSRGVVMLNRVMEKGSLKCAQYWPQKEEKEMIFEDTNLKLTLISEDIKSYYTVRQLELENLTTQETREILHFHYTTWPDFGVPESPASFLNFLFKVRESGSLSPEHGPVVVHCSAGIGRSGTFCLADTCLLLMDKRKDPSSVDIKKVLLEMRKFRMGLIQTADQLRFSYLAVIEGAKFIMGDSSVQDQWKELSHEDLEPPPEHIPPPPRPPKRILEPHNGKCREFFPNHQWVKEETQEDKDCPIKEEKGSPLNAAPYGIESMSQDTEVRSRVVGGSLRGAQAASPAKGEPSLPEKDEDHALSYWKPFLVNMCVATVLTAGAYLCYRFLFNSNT
Calponin-2 (Homo sapiens), sequence (Q99439 whole entry): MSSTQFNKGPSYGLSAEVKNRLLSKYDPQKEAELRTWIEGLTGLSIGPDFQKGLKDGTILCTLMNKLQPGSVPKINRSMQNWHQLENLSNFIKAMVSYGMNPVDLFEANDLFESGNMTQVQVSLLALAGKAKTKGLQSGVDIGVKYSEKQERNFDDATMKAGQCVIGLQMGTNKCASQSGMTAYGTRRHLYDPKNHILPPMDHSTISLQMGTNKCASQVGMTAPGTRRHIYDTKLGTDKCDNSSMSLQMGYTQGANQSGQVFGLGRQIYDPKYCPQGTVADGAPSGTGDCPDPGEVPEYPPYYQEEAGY
Casein kinase II subunit beta (Homo sapiens), sequence (P67870 whole entry): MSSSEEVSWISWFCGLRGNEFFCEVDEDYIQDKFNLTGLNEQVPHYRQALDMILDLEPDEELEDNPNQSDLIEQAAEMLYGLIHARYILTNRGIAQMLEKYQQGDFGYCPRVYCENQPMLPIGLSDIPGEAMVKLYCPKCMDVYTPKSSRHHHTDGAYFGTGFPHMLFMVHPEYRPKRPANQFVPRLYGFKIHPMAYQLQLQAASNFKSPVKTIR

On to `COc1cc(O)c2c(c1)/C=C/C[C@H](O)[C@H](O)C(=O)/C=C\C[C@H](C)OC2=O`, for which the inhibition in test [1] is -1.7%. Further, the Activity in test [2] was 0.1%; in test [3], 0.35%.
With `C=CC(=O)Nc1ccccc1Nc1nc(Nc2ccc(N3CCN(CCOCCOCCOCCNC(=O)CCCC[C@@H]4SC[C@@H]5NC(=O)N[C@@H]54)CC3)cc2)ncc1Cl`, the outcome in [4], in [5], in test [6], in test [7], in test [8] and in test [9] was Active. The result in test [10], in test [11], in test [12], in [13], in test [14] and in test [15] was Active. The result in test [16], in [17], in test [18] and in test [19] was Active.
